This passage reports IC50 results from ChEMBL document CHEMBL1131529, “Novel tetranuclear orthometalated complexes of Pd(II) and Pt(II) derived from p-isopropylbenzaldehyde thiosemicarbazone with cytotoxic activity in cis-DDP resistant tumor cell lines. Interaction of these complexes with DNA” (J Med Chem, 1998).

The term IC50 denotes the concentration needed to halve the response being measured. High values mean a need for much substance, low ones inhibition by little substance.

One assay has as its system PAM. Kind of assay: Inhibitory activity against PAM cell line. It is filed as functional, cell-based, Mus musculus. The method in brief:
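Murine keratinocytes, normal Pam and H-ras-transformed Pam-Ras, were grown in DMEM with 10% FCS and 2 mM glutamine. They were seeded at 10^4 cells/well, preincubated 3–4 h, then given compounds at 0–100 µM final for 24 h. MTT was added to 1 mg/mL for 5 h at 37 °C and absorbance read at 520 nm. IC50 came from % survival vs concentration plots, in quadruplicate.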

For a further assay, the system named is PAM-RAS (Mus musculus). Kind of assay: Inhibitory activity against PAM-RAS cell line.
A further assay has as its system GLIOMA#108. Kind of assay: Inhibitory activity against GLIOMA#108 cell line. It is filed as functional, cell-based, Homo sapiens. The method in brief:
(§1)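 Cells were seeded at 10^4/well and treated 24 h with compounds at 0–100 µM final (solvent ≤10%). Survival was measured by MTT reduction (1 mg/mL, 5 h) read at 520 nm. IC50 came from survival–concentration curves, in quadruplicate.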

The test system of a further assay is GLIOMA#112. The experiment in a line: Inhibitory activity against GLIOMA#112 cell line. It is filed as functional, cell-based, Homo sapiens. In a few lines: as §1
The next assay deals with HeLa. The experiment in a line: Inhibitory activity against HeLa cell line. It is filed as functional, cell-based, Homo sapiens. The method in brief: (§2)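 HeLa cervical carcinoma cells were grown in DMEM with 10% FCS, and NIH 3T3 cells in DMEM with 10% newborn calf serum. Both were seeded at 10^4 cells/well and exposed 24 h to compounds at 0–100 µM final (ethanol or DMSO ≤10%). MTT was added to 1 mg/mL for 5 h at 37 °C and A520 read. IC50 came from survival curves, in quadruplicate.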

Another assay relates to NIH3T3. The experiment in a line: Inhibitory activity against 3T3 cell line. Type of assay: functional, cell-based, Mus musculus. The method in brief: as §2
A further assay deals with Jurkat. The experiment in a line: Inhibitory activity against JURKAT cell line. It is filed as functional, cell-based, Homo sapiens. The method in brief:
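Compounds were added at 0–100 µM final (ethanol or DMSO vehicle, ≤10%) for 24 h. MTT was added to 1 mg/mL for 5 h at 37 °C and absorbance read at 520 nm. IC50 came from % survival vs concentration curves, in quadruplicate.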

“And” between values parts separate entries of the source, which are not always exact repeats. Equal values may be shown once.

As for `COc1cccc2c1C(=O)c1c(O)c3c(c(O)c1C2=O)C[C@@](O)(C(=O)CO)C[C@@H]3O[C@H]1C[C@H](N)[C@H](O)[C@H](C)O1` [DOXORUBICIN], the IC50 in the assay with PAM (Mus musculus, PAM) turned out to be 150 µM; with PAM-RAS (Mus musculus) (Mus musculus, PAM-RAS) it was 156 µM.
As to `COc1cc([C@@H]2c3cc4c(cc3[C@@H](O[C@@H]3O[C@@H]5CO[C@@H](C)O[C@H]5[C@H](O)[C@H]3O)[C@H]3COC(=O)[C@H]23)OCO4)cc(OC)c1O` [ETOPOSIDE], the IC50 in the assay with GLIOMA#108 (Homo sapiens, GLIOMA#108) came to 76 µM; in the assay with GLIOMA#112 (Homo sapiens, GLIOMA#112) it was 62 µM; with PAM (Mus musculus, PAM), 180 µM; in the assay on PAM-RAS (Mus musculus) (Mus musculus, PAM-RAS), 136 µM.
Regarding CISPLATIN, the IC50 with HeLa turned out to be 7 µM; in the assay with GLIOMA#108 (glioma#108), 86 µM; in the assay with NIH3T3 it was 35 µM; in the assay with GLIOMA#112 (glioma#112), 120 µM; in the assay on PAM (pam), 164 µM; in the assay with PAM-RAS (Mus musculus) (pam-ras), 165 µM. This compound displayed an IC50 in the assay with Jurkat of 22 µM.
Turning to “Tetrameric orthopalladated p-isopropylbenzaldehyde thiosemicarbazone”, the IC50 is 40 µM and 62 µM in the assay on GLIOMA#108 (glioma#108); 50 µM and 35 µM in the assay with GLIOMA#112 (glioma#112); 37 µM and 5 µM with PAM-RAS (Mus musculus) (pam-ras); 6 µM and 7 µM with Jurkat.
“Tetrameric orthoplatinated p-isopropylbenzaldehyde thiosemicarbazone”: the half-inhibitory concentration (IC50) in the assay with HeLa is 20 µM; with GLIOMA#108 (glioma#108) it was 54 µM; in the assay with NIH3T3 it was 21 µM; with GLIOMA#112 (glioma#112), 27 µM; in the assay on PAM (pam), 30 µM; in the assay on PAM-RAS (Mus musculus) (pam-ras), 9 µM. For the same compound, in the assay with Jurkat, the IC50 worked out at 7 µM.
